Assay results as given in ChEMBL document CHEMBL1128540, “Synthesis and quantitative structure-activity relationships of dequalinium analogues as K+ channel blockers: investigation into the role of the substituent at position 4 of the quinoline ring” (J Med Chem, 1995).

How the values were obtained:
[1] = Equieffective molar ratio(EMR) to that of the dequalinium, causing 50% inhibition of AHP(action potential).; assay type: functional
Outline: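 AHP inhibition in cultured rat sympathetic neurones. Each compound was tested at two to four concentrations on at least three cells, with dequalinium run as reference in the same series (one to three compounds per series). EMR is the ratio of test compound to dequalinium concentration giving 50% AHP inhibition within the same experiment. Test concentrations above 10–30 μM were generally avoided.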

[2] = target: Small conductance calcium-activated potassium channel (Rattus norvegicus, UniProt P70604+P70606+P70605); assay: The SKCa-blocking action was assessed by its ability to inhibit the after hyperpolarization (AHP) in cultured rat sympathetic neurones; assay type: functional, cell-based; settings: sympathetic neuron
Outline: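 SKCa block was read as inhibition of the after-hyperpolarization following action potentials in cultured rat sympathetic neurones. Each compound was tested at two to four concentrations on at least three cells, and IC50 was taken for 50% AHP inhibition. Concentrations above 10–30 μM were generally avoided. Dequalinium was included as reference in each series.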

Row | Structure (SMILES) | IC50 [2] [µM] | EMR [1]
1 | COc1cc(OC)c(CNc2cc[n+](CCCCCCCCCC[n+]3ccc(NCc4c(OC)cc(OC)cc4OC)c4ccccc43)c3ccccc23)c(OC)c1 | 0.6 | 1
2 | CC(=O)Nc1cc[n+](CCCCCCCCCC[n+]2ccc(NC(C)=O)c3ccccc32)c2ccccc12 | 4.5 | 5.5
3 | Nc1ccc2c(NCc3ccccc3)cc[n+](CCCCCCCCCC[n+]3ccc(NCc4ccccc4)c4ccc(N)cc43)c2c1 | 0.5 | 0.9
4 | CC(=O)O[C@H]1C[C@@H]2CC[C@@H]3[C@H](CC[C@@]4(C)[C@H]3C[C@H]([N+]3(C)CCCCC3)[C@@H]4OC(C)=O)[C@@]2(C)C[C@@H]1[N+]1(C)CCCCC1.[Br-].[Br-] [PANCURONIUM BROMIDE] | 6.8 | –
5 | c1ccc2c(c1)ccc[n+]2CCCCCCCCCC[n+]1cccc2ccccc21 | 21 | 15
6 | Nc1c2c([n+](CCCCCCCCCC[n+]3c4c(c(N)c5ccccc53)CCCC4)c3ccccc13)CCCC2 | 1 | 0.9
7 | COc1cc2c3cc1Oc1cc(ccc1O)C[C@@H]1c4c(cc(OC)c(O)c4Oc4ccc(cc4)C[C@@H]3N(C)CC2)CC[N+]1(C)C.[Cl-] | 7.5 | –
8 | Cc1cc(N)c2ccccc2[n+]1CCCCCCCCCC[n+]1c(C)cc(N)c2ccccc21.[Cl-].[Cl-] [DEQUALINIUM CHLORIDE] | 0.74 | 1

More lines, main results first:

Row | IC50 [2] [µM] | Structure (SMILES) | EMR [1]
9 | 2.7 | c1ccc(Oc2cc[n+](CCCCCCCCCC[n+]3ccc(Oc4ccccc4)c4ccccc43)c3ccccc23)cc1 | 6.5
10 | 2.4 | c1ccc(Nc2cc[n+](CCCCCCCCCC[n+]3ccc(Nc4ccccc4)c4ccccc43)c3ccccc23)cc1 | 3.4
11 | 14.5 | Cc1cc[n+](CCCCCCCCCC[n+]2ccc(C)c3ccccc32)c2ccccc12 | 26
12 | 1.4 | Nc1cc[n+](CCCCCCCCCC[n+]2ccc(N)c3ccccc32)c2ccccc12 | 1.3
13 | 1.4 | CN(C)c1cc[n+](CCCCCCCCCC[n+]2ccc(N(C)C)c3ccccc32)c2ccccc12 | 1.4
14 | 1.4 | CN(c1ccccc1)c1cc[n+](CCCCCCCCCC[n+]2ccc(N(C)c3ccccc3)c3ccccc32)c2ccccc12 | 1.7
15 | > 10 | [O-]c1cc[n+](CCCCCCCCCC[n+]2ccc([O-])c3ccccc32)c2ccccc12 | > 10
16 | 0.52 | c1ccc(CNc2cc[n+](CCCCCCCCCC[n+]3ccc(NCc4ccccc4)c4ccccc43)c3ccccc23)cc1 | 0.7
